Where two headings read alike, the source gives them in different places.
What was measured:
[1] = test system: SiHa; test: CellTiter-Glo cytotoxicity assay, SiHa; format: cell-based; details: Homo sapiens
Outline: (§1)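 About 5,000 cells/well were dosed either continuously or for a 1 h pulse. After the pulse, cells were washed with pre-warmed medium and kept drug-free. Viability was read by CellTiter-Glo luminescence 72 h after dosing began. IC50 was the half-maximal growth-inhibiting concentration.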

[2] = test system: HCT-116; test: CellTiter-Glo cytotoxicity assay, HCT-116; format: cell-based; details: Homo sapiens
Outline: as §1

[3] = test system: SKNSH; test: CellTiter-Glo cytotoxicity assay, SKNSH; format: cell-based; details: Homo sapiens, SK-N-SH
Outline: as §1

[4] = test system: cancer cell lines; test: CellTiter-Glo cytotoxicity assay, cancer cell lines in general; format: cell-based, human
Outline: as §1

[5] = test system: various cancer cell lines; details: read-out: IC50 against various cancer cell lines; in vitro; cited from earlier work
[6] = test system: MRC5, WI-38 and IMR-90 normal lung fibroblast cell lines; test: Caspase Glo 3/7 assay, normal lung fibroblasts; format: cell-based, human; details: control, 1 microM for 72 hours
[7] = test system: SiHa cells; test: Caspase Glo 3/7 assay, SiHa; format: cell-based, human; details: 10 or 30 μM with 50 nM compound 3, 72 hours

**Q.** For `CCC(=C/[C@H](C)C/C=C/C(C)=C/[C@@H](C)C(=O)[C@@H](C)[C@H](O)[C@@H](C)C/C(C)=C/C(=O)O)/C=C/[C@@H]1OC(=O)C=C[C@@H]1C` [Leptomycin B], which IC50 ([1]; 72 h, read-out: SiHa (IC50 nM) 72h) is on record?
**A.** 0.4 nM

**Q.** And the IC50 ([1]; read-out: SiHa (IC50 nM) 1h)?
**A.** 2.1 nM

**Q.** And the IC50 ([2]; HCT-116, 72 h, read-out: HCT-116 (IC50 nM) 72h)?
**A.** 0.3 nM

**Q.** What about the IC50 ([2]; HCT-116, read-out: HCT-116 (IC50 nM) 1h) of the same molecule?
**A.** 4.3 nM

**Q.** What about the IC50 ([3]; 72 h, read-out: SKNSH (IC50 nM) 72h) of the same molecule?
**A.** 0.4 nM

**Q.** And the IC50 ([3]; read-out: SKNSH (IC50 nM) 1h)?
**A.** 4.1 nM

**Q.** What about the IC50 ([4]; Homo sapiens, read-out: IC50, one hour exposure) of the same molecule?
**A.** < 5 nM

**Q.** And the “IC50, 72 hour exposure” value ([4]; most cancer cell lines, 72 hour exposure)?
**A.** sub-nanomolar

**Q.** And the IC50 [5]?
**A.** 0.1 to 10 nM

**Q.** For `CN[C@@H]1C[C@H]2O[C@@](C)([C@@H]1OC)n1c3ccccc3c3c4c(c5c6ccccc6n2c5c31)C(=O)NC4` [staurosporine], which “Caspase 3/7 activation” value [6] is on record?
**A.** dramatic induction of caspases

**Q.** With `Cc1ccc(C(=O)Cn2c3c(sc2=N)CCCC3)cc1` [pifithrin-alpha] as the molecule, how does the “Effect on compound 3-induced apoptosis (caspase 3/7)” value [7] read?
**A.** blocked compound 3-induced apoptosis
